# Assays:
# [1] = target: T1, 5-hydroxytryptamine receptor 1A (Homo sapiens, UniProt P08908); assay: Displacement of [3H]8-OH-DPAT from human recombinant 5HT1A receptor expressed in CHOK1 cell membrane; type: cell membranes, CHO-K1
# T1 sequence (P08908 whole entry): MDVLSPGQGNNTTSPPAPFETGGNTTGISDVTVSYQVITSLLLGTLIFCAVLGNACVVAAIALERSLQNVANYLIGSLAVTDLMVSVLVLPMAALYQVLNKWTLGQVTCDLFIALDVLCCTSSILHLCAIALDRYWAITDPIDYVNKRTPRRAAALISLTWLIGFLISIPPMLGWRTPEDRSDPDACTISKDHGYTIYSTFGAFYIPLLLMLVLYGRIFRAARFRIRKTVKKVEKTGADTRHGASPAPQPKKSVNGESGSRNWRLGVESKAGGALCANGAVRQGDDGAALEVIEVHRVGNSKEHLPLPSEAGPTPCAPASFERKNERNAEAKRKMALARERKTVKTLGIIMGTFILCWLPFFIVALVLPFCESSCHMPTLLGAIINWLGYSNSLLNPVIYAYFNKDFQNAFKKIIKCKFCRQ
# Summary of the method: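 Radioligand 0.5 nM [3H]8-OH-DPAT with receptor membranes in 0.25 mL 50 mM Tris·HCl pH 7.4, 1 mM EDTA, 2.5 mM MgCl2. Incubated 30 min at 37 °C. Stopped by rapid filtration on GF/C filters presoaked in 0.3% polyethylenimine, then scintillation counted. Nonspecific binding defined with methiothepin.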
# [2] = target: 5-hydroxytryptamine receptor 2A (Homo sapiens, UniProt P28223); assay: Displacement of [3H]ketanserin from human recombinant 5HT2A receptor expressed in CHOK1 cell membrane; type: cell membranes, CHO-K1
# Summary of the method: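 Frozen membranes with 1 nM [3H]ketanserin in 50 mM Tris·HCl pH 7.4. Incubated 15 min at 37 °C. Harvested onto GF/C filters presoaked in 0.05% Brij. Nonspecific binding defined with mianserin.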
# [3] = target: 5-hydroxytryptamine receptor 6 (Homo sapiens, UniProt P50406); assay: Displacement of [3H]LSD from human 5HT6 receptor expressed in HeLa cells; type: cell-based
# Summary of the method: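 HeLa-cell membranes with 1.8 nM [3H]LSD in 0.25 mL 50 mM Tris·HCl pH 7.4, 10 mM MgCl2, 0.5 mM EDTA. Incubated 60 min at 37 °C. Terminated by filtration through GF/C filters presoaked in 0.3% polyethylenimine. Methiothepin used for nonspecific binding.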
# [4] = target: T2, 5-hydroxytryptamine receptor 2C (Homo sapiens, UniProt P28335); assay: Displacement of [3H]mesulergine from human recombinant 5HT2C receptor expressed in CHOK1 cell membrane; type: cell membranes, CHO-K1
# T2 sequence (P28335 whole entry): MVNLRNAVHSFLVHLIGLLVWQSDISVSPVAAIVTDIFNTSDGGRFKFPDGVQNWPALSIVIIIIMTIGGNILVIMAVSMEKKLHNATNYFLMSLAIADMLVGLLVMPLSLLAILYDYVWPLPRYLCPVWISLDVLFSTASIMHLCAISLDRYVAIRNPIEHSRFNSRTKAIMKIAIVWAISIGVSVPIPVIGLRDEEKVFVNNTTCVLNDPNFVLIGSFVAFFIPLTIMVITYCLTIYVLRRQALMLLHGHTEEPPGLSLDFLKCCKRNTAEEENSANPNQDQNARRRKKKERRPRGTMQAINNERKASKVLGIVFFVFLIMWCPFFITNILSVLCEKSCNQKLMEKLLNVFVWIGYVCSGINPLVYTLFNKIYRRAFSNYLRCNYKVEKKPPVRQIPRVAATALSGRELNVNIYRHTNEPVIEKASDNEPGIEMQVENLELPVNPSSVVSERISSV
# Summary of the method: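 Frozen membranes with 1 nM [3H]mesulergine in 50 mM Tris·HCl pH 7.7 containing 0.1% ascorbic acid and pargyline. Incubated 30 min at 37 °C. Stopped by rapid filtration through GF/C filters presoaked in 1% BSA. Nonspecific binding defined with mianserin.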
# [5] = target: 5-hydroxytryptamine receptor 7 (Homo sapiens, UniProt P34969); assay: Displacement of [3H]LSD from human recombinant 5HT7 receptor expressed in CHO cell membrane; type: cell membranes
# Summary of the method: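 Membranes incubated with 3 nM [3H]LSD in 0.25 mL 50 mM Tris·HCl pH 7.4, 10 mM MgCl2, 0.5 mM EDTA, 90 min at 27 °C. Filtered on GF/C presoaked in 0.3% PEI and counted. Nonspecific binding with 0.5 uM methiothepin. 7-8 concentrations tested in duplicate, three assays. IC50 from nonlinear regression.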
# Chain of 5-hydroxytryptamine receptor 2A (P28223 whole entry): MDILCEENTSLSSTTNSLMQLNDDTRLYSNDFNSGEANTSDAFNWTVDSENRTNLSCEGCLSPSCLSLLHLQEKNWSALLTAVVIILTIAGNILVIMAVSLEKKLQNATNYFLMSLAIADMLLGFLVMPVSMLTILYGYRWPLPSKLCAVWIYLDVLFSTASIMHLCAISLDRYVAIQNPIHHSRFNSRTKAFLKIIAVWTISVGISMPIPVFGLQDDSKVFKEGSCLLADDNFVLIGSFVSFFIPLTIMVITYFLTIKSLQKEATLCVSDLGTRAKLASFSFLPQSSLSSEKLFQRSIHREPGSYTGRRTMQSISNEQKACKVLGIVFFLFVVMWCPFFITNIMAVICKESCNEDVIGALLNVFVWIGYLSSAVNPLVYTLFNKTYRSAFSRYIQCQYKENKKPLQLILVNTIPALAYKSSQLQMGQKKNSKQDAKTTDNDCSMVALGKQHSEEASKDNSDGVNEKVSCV
# Chain of 5-hydroxytryptamine receptor 7 (P34969 whole entry): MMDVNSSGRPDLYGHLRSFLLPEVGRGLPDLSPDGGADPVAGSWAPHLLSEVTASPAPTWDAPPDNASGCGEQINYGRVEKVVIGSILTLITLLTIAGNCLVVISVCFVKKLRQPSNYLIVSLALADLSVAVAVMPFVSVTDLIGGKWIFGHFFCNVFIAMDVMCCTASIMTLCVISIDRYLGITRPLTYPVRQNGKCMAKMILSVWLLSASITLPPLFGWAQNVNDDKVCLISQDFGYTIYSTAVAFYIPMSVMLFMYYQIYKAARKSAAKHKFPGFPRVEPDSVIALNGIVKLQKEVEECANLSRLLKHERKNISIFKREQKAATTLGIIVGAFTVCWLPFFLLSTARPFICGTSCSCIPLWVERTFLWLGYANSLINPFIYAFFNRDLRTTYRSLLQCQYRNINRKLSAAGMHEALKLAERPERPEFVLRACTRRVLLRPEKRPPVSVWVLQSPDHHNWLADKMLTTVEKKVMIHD
# Chain of 5-hydroxytryptamine receptor 6 (P50406 whole entry): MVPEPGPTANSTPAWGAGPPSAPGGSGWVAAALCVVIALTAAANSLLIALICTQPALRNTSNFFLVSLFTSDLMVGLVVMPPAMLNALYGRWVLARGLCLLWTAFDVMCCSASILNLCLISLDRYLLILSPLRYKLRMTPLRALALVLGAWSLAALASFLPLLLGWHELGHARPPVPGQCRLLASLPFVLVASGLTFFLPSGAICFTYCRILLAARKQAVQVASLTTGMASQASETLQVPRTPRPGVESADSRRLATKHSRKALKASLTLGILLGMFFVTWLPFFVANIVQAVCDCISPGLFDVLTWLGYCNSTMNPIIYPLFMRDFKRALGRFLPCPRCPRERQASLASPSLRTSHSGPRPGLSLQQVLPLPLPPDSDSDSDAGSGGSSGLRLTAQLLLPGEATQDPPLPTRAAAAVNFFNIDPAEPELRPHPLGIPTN
IC50 [1],IC50 [2],IC50 [3],IC50 [4],IC50 [5],Structure (SMILES)
272 nM,5170 nM,> 10000 nM,9670 nM,,COc1ccc(S(=O)(=O)NCCCN2CCN(c3ccccc3OC)CC2)cc1
,,,,103 nM,COc1ccc(S(=O)(=O)NCCCN2CCN(c3ccc(Cl)c(Cl)c3)CC2)cc1
,,,,223 nM,COc1cccc(N2CCN(CCCNS(=O)(=O)c3ccc4ccccc4c3)CC2)c1
44 nM,352 nM,2840 nM,57 nM,89 nM,COc1ccc(S(=O)(=O)NCCCN2CCN(c3cccc(C(F)(F)F)c3)CC2)cc1
,,,,> 10000 nM,COc1ccc(S(=O)(=O)NCCCN2CCN(c3ccc([N+](=O)[O-])cc3)CC2)cc1
,,,,339 nM,COc1ccc(S(=O)(=O)NCCCN2CCN(c3cccc(OC)c3)CC2)cc1
,,,,9310 nM,COc1ccc(N2CCN(CCCNS(=O)(=O)c3ccc(OC)cc3)CC2)cc1
39 nM,74 nM,> 10000 nM,4890 nM,47 nM,COc1ccc(S(=O)(=O)NCCCN2CCN(c3ccc(F)cc3)CC2)cc1
,,,,3240 nM,COc1ccc(N2CCN(CCCNS(=O)(=O)c3ccc4ccccc4c3)CC2)cc1
,,,,53 nM,O=S(=O)(NCCCN1CCN(c2ccc(F)cc2)CC1)c1ccc2ccccc2c1
,,,,373 nM,COc1ccc(S(=O)(=O)NC(C)CCN2CCN(c3ccc(F)cc3)CC2)cc1 (stereo not given)
,,,,> 10000 nM,COc1ccc(S(=O)(=O)NCCCN2CCN(c3ccc(C(C)=O)cc3)CC2)cc1
,,,,289 nM,COc1ccc(S(=O)(=O)NCCCN2CCN(c3ccccc3F)CC2)cc1
,,,,384 nM,COc1ccc(S(=O)(=O)NCCCN2CCN(c3ccc(C(F)(F)F)cc3)CC2)cc1
,,,,> 10000 nM,COc1ccc(S(=O)(=O)NCCCN2CCN(c3ccccc3)CC2)cc1

# More lines, now with the values behind:
Structure (SMILES),IC50 [1],IC50 [2],IC50 [3],IC50 [4],IC50 [5]
O=S(=O)(NCCCN1CCN(Cc2ccccc2)CC1)c1ccccc1,,,,,949 nM
COc1ccc(S(=O)(=O)NC(C)CCN2CCN(c3ccccc3OC)CC2)cc1 (stereo not given),,,,,580 nM
O=S(=O)(NCCCN1CCN(c2ccccc2F)CC1)c1ccc2ccccc2c1,,,,,140 nM
O=S(=O)(NCCCN1CCN(Cc2ccccc2)CC1)c1ccc2ccccc2c1,,,,,476 nM
O=S(=O)(NCCCN1CCN(c2ccc(Cl)c(Cl)c2)CC1)c1ccc2ccccc2c1,215 nM,19 nM,768 nM,215 nM,124 nM
COc1ccc(S(=O)(=O)NC(C)CCN2CCN(c3cccc(C(F)(F)F)c3)CC2)cc1 (stereo not given),39 nM,1820 nM,6920 nM,1350 nM,107 nM
COc1ccc(S(=O)(=O)NCCCN2CCN(C(=O)c3ccco3)CC2)cc1,,,,,> 10000 nM
O=S(=O)(NCCCN1CCN(c2cccc(C(F)(F)F)c2)CC1)c1ccc2ccccc2c1,29 nM,95 nM,1960 nM,91 nM,12 nM
O=S(=O)(NCCCN1CCN(c2ccc(C(F)(F)F)cc2)CC1)c1ccc2ccccc2c1,,,,,567 nM
COc1ccc(S(=O)(=O)NC(C)CCN2CCN(c3ccccc3)CC2)cc1 (stereo not given),,,,,377 nM
COc1ccc(S(=O)(=O)NCCCN2CCN(C(=O)OCc3ccccc3)CC2)cc1,,,,,> 10000 nM
COc1ccccc1N1CCN(CCCNS(=O)(=O)c2ccc3ccccc3c2)CC1,4.6 nM,85 nM,2630 nM,241 nM,20 nM
O=S(=O)(NCCCN1CCN(c2ccccc2)CC1)c1ccc2ccccc2c1,,,,,681 nM

# — ChEMBL document CHEMBL1150331, “Preparation of piperazine derivatives as 5-HT7 receptor antagonists” (Bioorg Med Chem, 2008)
